From ChEMBL document CHEMBL1649483, “Molecular analysis of the gyrA and gyrB quinolone resistance-determining regions of fluoroquinolone-resistant Clostridium difficile mutants selected in vitro” (2009)
≈ marks a conversion by molar mass, not a printed value.

Assays:
Type in all cases: functional
Clostridioides difficile [1] = test: Antimicrobial activity against Clostridium difficile BI2b harboring GyrB Arg447Lys mutant gene selected after 2 ug/ml of moxifloxacin by Etest method
Method in brief: (§1)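 Stable in vitro-selected mutant tested for gatifloxacin susceptibility by Etest, per the manufacturer's instructions, with an 8 μg/ml breakpoint. For selection, the parent was grown in antibiotic-free brain heart infusion (BHI) for 24 h at 35°C under anaerobic conditions. […] Later steps used double the MIC. Stability was confirmed by three subcultures.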

Clostridioides difficile [2] = test: Antimicrobial activity against Clostridium difficile BI2c harboring GyrB Arg447Lys mutant gene selected after 2 ug/ml of moxifloxacin by Etest method; method in brief: as §1
Clostridioides difficile [3] = test: Antimicrobial activity against Clostridium difficile C253F selected after 8 ug/ml of levofloxacin by Etest method
Clostridioides difficile [4] = test: Antimicrobial activity against Clostridium difficile CD5A harboring GyrB Ser416Ala mutant gene selected after 4 ug/ml of levofloxacin by Etest method
Clostridioides difficile [5] = test: Antimicrobial activity against Clostridium difficile CD5E harboring GyrB Ser416Ala mutant gene selected after 8 ug/ml of levofloxacin by Etest method
Clostridioides difficile [6] = test: Antimicrobial activity against Clostridium difficile A422A selected after 4 ug/ml of levofloxacin by Etest method; method in brief: as §1
Clostridioides difficile [7] = test: Antimicrobial activity against Clostridium difficile A422C selected after 4 ug/ml of levofloxacin by Etest method; method in brief: as §1
Clostridioides difficile [8] = test: Antimicrobial activity against Clostridium difficile 630A selected after 4 ug/ml of levofloxacin by Etest method; method in brief: as §1
Clostridioides difficile [9] = test: Antimicrobial activity against Clostridium difficile 630C selected after 4 ug/ml of levofloxacin by Etest method; method in brief: as §1
Clostridioides difficile [10] = test: Antimicrobial activity against Clostridium difficile 630F harboring GyrA Ala118Val mutant gene selected after 8 ug/ml of levofloxacin by Etest method; method in brief: as §1
Clostridioides difficile [11] = test: Antimicrobial activity against Clostridium difficile BI2E harboring GyrB Glu466Lys mutant gene selected after 8 ug/ml of levofloxacin by Etest method; method in brief: as §1
Clostridioides difficile [12] = test: Antimicrobial activity against Clostridium difficile BI2F harboring GyrB Glu466Lys mutant gene selected after 8 ug/ml of levofloxacin by Etest method; method in brief: as §1
Clostridioides difficile [13] = test: Antimicrobial activity against Clostridium difficile C253 expressing tcdA and tcdB gene by Etest method
Method in brief: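 Parent clinical or nontoxigenic isolate tested for gatifloxacin susceptibility by Etest, run per the manufacturer's instructions; a fluoroquinolone breakpoint of 8 μg/ml was applied.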

Clostridioides difficile [14] = test: Antimicrobial activity against Clostridium difficile C253f selected after 4 ug/ml of moxifloxacin by Etest method
Clostridioides difficile [15] = test: Antimicrobial activity against Clostridium difficile C253h harboring GyrA Ala118Ser mutant gene selected after 8 ug/ml of moxifloxacin by Etest method
Clostridioides difficile [16] = test: Antimicrobial activity against Clostridium difficile CD5a harboring GyrB Ser416Ala mutant gene selected after 2 ug/ml of moxifloxacin by Etest method
Clostridioides difficile [17] = test: Antimicrobial activity against Clostridium difficile CD5e harboring GyrB Ser416Ala mutant gene selected after 4 ug/ml of moxifloxacin by Etest method
Clostridioides difficile [18] = test: Antimicrobial activity against Clostridium difficile CD5 1-g harboring GyrA Ala92Glu and GyrB Ser416Ala mutant genes selected after 8 ug/ml of moxifloxacin by Etest method
Clostridioides difficile [19] = test: Antimicrobial activity against Clostridium difficile A422b selected after 2 ug/ml of moxifloxacin by Etest method; method in brief: as §1
Clostridioides difficile [20] = test: Antimicrobial activity against Clostridium difficile A422e selected after 4 ug/ml of moxifloxacin by Etest method; method in brief: as §1
Clostridioides difficile [21] = test: Antimicrobial activity against Clostridium difficile 630b selected after 2 ug/ml of moxifloxacin by agar dilution method
Clostridioides difficile [22] = test: Antimicrobial activity against Clostridium difficile 630c selected after 2 ug/ml of moxifloxacin by agar dilution method
Clostridioides difficile [23] = test: Antimicrobial activity against Clostridium difficile 630d selected after 4 ug/ml of moxifloxacin by agar dilution method
Clostridioides difficile [24] = test: Antimicrobial activity against Clostridium difficile 630f selected after 4 ug/ml of moxifloxacin by agar dilution method
Clostridioides difficile [25] = test: Antimicrobial activity against Clostridium difficile C253D selected after 8 ug/ml of levofloxacin by agar dilution method
Clostridioides difficile [26] = test: Antimicrobial activity against Clostridium difficile C253E selected after 8 ug/ml of levofloxacin by agar dilution method
Clostridioides difficile [27] = test: Antimicrobial activity against Clostridium difficile C253F selected after 8 ug/ml of levofloxacin by agar dilution method
Clostridioides difficile [28] = test: Antimicrobial activity against Clostridium difficile CD5A harboring GyrB Ser416Ala mutant gene selected after 4 ug/ml of levofloxacin by agar dilution method
Clostridioides difficile [29] = test: Antimicrobial activity against Clostridium difficile CD5B harboring GyrB Ser416Ala mutant gene selected after 4 ug/ml of levofloxacin by agar dilution method
Clostridioides difficile [30] = test: Antimicrobial activity against Clostridium difficile CD5E harboring GyrB Ser416Ala mutant gene selected after 8 ug/ml of levofloxacin by agar dilution method
Clostridioides difficile [31] = test: Antimicrobial activity against Clostridium difficile C253 expressing tcdA and tcdB gene by agar dilution method
Clostridioides difficile [32] = test: Antimicrobial activity against Clostridium difficile A422C selected after 4 ug/ml of levofloxacin by agar dilution method
Clostridioides difficile [33] = test: Antimicrobial activity against Clostridium difficile A422E harboring GyrB Leu451Phe mutant gene selected after 8 ug/ml of levofloxacin by agar dilution method
Clostridioides difficile [34] = test: Antimicrobial activity against Clostridium difficile A422F harboring GyrB Leu451Phe mutant gene selected after 8 ug/ml of levofloxacin by agar dilution method
Clostridioides difficile [35] = test: Antimicrobial activity against Clostridium difficile 630B selected after 4 ug/ml of levofloxacin by agar dilution method
Clostridioides difficile [36] = test: Antimicrobial activity against Clostridium difficile 630E harboring GyrA Ala118Val mutant gene selected after 8 ug/ml of levofloxacin by agar dilution method
Clostridioides difficile [37] = test: Antimicrobial activity against Clostridium difficile BI2E harboring GyrB Glu466Lys mutant gene selected after 8 ug/ml of levofloxacin by agar dilution method
Clostridioides difficile [38] = test: Antimicrobial activity against Clostridium difficile C253c selected after 2 ug/ml of moxifloxacin by agar dilution method
Clostridioides difficile [39] = test: Antimicrobial activity against Clostridium difficile CD5h harboring GyrA Ala92Glu and GyrB Ser416Ala mutant genes selected after 8 ug/ml of moxifloxacin by agar dilution method
Clostridioides difficile [40] = test: Antimicrobial activity against Clostridium difficile CD5 2-g harboring GyrA Ala118Ser, Thr82Ala and GyrB Ser416Ala mutant genes selected after 8 ug/ml of moxifloxacin by agar dilution method
Clostridioides difficile [41] = test: Antimicrobial activity against Clostridium difficile CD5i harboring GyrA Ala118Ser, Thr82Ala and GyrB Ser416Ala mutant genes selected after 8 ug/ml of moxifloxacin by agar dilution method
Clostridioides difficile [42] = test: Antimicrobial activity against Clostridium difficile A422d selected after 4 ug/ml of moxifloxacin by agar dilution method

## COc1c(N2CCNC(C)C2)c(F)cc2c(=O)c(C(=O)O)cn(C3CC3)c12 (configuration not stated) [GATIFLOXACIN]
Clostridioides difficile [1]
  MIC: 1.5 µg/mL
Clostridioides difficile [2]
  MIC: 1.5 µg/mL
Clostridioides difficile [3]
  MIC: 1 µg/mL
Clostridioides difficile [4]
  MIC: 0.5 µg/mL
Clostridioides difficile [5]
  MIC: 2 µg/mL
Clostridioides difficile [6]
  MIC: 1 µg/mL
Clostridioides difficile [7]
  MIC: 1 µg/mL
Clostridioides difficile [8]
  MIC: 0.75 µg/mL
Clostridioides difficile [9]
  MIC: 0.75 µg/mL
Clostridioides difficile [10]
  MIC: 3 µg/mL
Clostridioides difficile [11]
  MIC: ≥ 32 µg/mL
Clostridioides difficile [12]
  MIC: ≥ 32 µg/mL
Clostridioides difficile [13]
  MIC: 0.5 µg/mL (≈ 1.33 µM)
Clostridioides difficile [14]
  MIC: 1 µg/mL
Clostridioides difficile [15]
  MIC: 8 µg/mL
Clostridioides difficile [16]
  MIC: 0.75 µg/mL
Clostridioides difficile [17]
  MIC: 0.75 µg/mL
Clostridioides difficile [18]
  MIC: 3 µg/mL
Clostridioides difficile [19]
  MIC: 1.5 µg/mL
Clostridioides difficile [20]
  MIC: 1.5 µg/mL

## C[C@H]1COc2c(N3CCN(C)CC3)c(F)cc3c(=O)c(C(=O)O)cn1c23.C[C@H]1COc2c(N3CCN(C)CC3)c(F)cc3c(=O)c(C(=O)O)cn1c23.O [LEVOFLOXACIN]
Clostridioides difficile [21]
  MIC: 4 µg/mL
Clostridioides difficile [22]
  MIC: 4 µg/mL
Clostridioides difficile [23]
  MIC: 4 µg/mL
Clostridioides difficile [24]
  MIC: 4 µg/mL
Clostridioides difficile [25]
  MIC: 2 µg/mL
Clostridioides difficile [26]
  MIC: 2 µg/mL
Clostridioides difficile [27]
  MIC: 2 µg/mL
Clostridioides difficile [28]
  MIC: 1 µg/mL
Clostridioides difficile [29]
  MIC: 1 µg/mL
Clostridioides difficile [30]
  MIC: 2 µg/mL
Clostridioides difficile [31]
  MIC: 2 µg/mL
Clostridioides difficile [32]
  MIC: 1 µg/mL
Clostridioides difficile [33]
  MIC: 2 µg/mL
Clostridioides difficile [34]
  MIC: 2 µg/mL
Clostridioides difficile [35]
  MIC: 1 µg/mL
Clostridioides difficile [36]
  MIC: 8 µg/mL
Clostridioides difficile [37]
  MIC: 16 µg/mL
Clostridioides difficile [38]
  MIC: 4 µg/mL
Clostridioides difficile [39]
  MIC: 16 µg/mL
Clostridioides difficile [40]
  MIC: 64 µg/mL
Clostridioides difficile [41]
  MIC: 64 µg/mL
Clostridioides difficile [42]
  MIC: 4 µg/mL
